Our source for the CC50, logP and Drug uptake values is ChEMBL document CHEMBL1157821, “In vitro photodynamic therapy and quantitative structure-activity relationship studies with stable synthetic near-infrared-absorbing bacteriochlorin photosensitizers” (J Med Chem, 2010).

The subject of data set [1] is HeLa. In words: Photocytotoxicity against human HeLa cells after 24 hrs by MTT assay in presence of 10 J/cm2 laser. The class given is functional. The following applies: light or radiation study, read-out: LD50 (the source's name). In outline: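 HeLa cells (5000/well) grown 24 h, then incubated 24 h with bacteriochlorin at 0.001–10 μM in complete RPMI with 10% serum (DMSO ≤0.2%). Medium replaced, then 10 J/cm2 of 732 nm laser light given (780 nm LED, 50 mW/cm2, for one compound). MTT (4 h, 562 nm) 24 h later. Survival is relative to untreated controls. LD50 in nM. Experiments done in triplicate.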

The nature of data set [2]: Octanol-water partition coefficient, log P by stir-flask method. The class given is physicochemical. Put shortly: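 About 2 mL octanol and 2 mL water were pre-stirred 3 h at room temperature. Under 0.5 mg bacteriochlorin was added and stirred 24 h at 100–200 rpm, then the phases settled for 30 min. An aliquot of each phase was diluted in DMSO and the Qy(0,0) absorbance ratio (octanol/water) was taken. A phase with no detectable compound was set at A=0.001 as a bound.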

The test system of data set [3] is HeLa. Put plainly: Cellular uptake in human HeLa cells measured per mg of protein at 20.5 uM after 24 hrs by fluorescence measurements. The class given is ADME, cell-based. Put shortly:
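HeLa in RPMI with 10% heat-inactivated FBS, 5000 cells/well, grown 24 h, then given bacteriochlorin in complete medium (DMSO ≤0.2%) for 24 h. Cells were rinsed with warm PBS and lysed in SOLVABLE, 37 °C, 2 h. Fluorescence was read at ex 402/em 730 nm against per-compound calibration curves and normalized to BCA protein, giving nmol per mg protein. Three repeats.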

For data set [4], the system named is HeLa. Put plainly: Cellular uptake in human HeLa cells assessed as localization to endoplasmic reticulum at 1 uM after 24 hrs by confocal fluorescence microscopy. The class given is ADME, cell-based. Put shortly:
(§1)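 HeLa plated in 35 mm dishes, attached overnight, then given 1 μM bacteriochlorin in complete medium for 24 h. After a PBS wash, cells got 5 μg/mL LysoTracker green DND-26, MitoTracker green FM or ER-Tracker green for 30 min at 37 °C, then were washed again. Confocal imaging used 488 nm excitation, 515 ± 10 nm (tracker) or >580 nm (bacteriochlorin) emission, and a 63× water objective.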

Data set [5] deals with HeLa. Put plainly: Cellular uptake in human HeLa cells assessed as localization to mitochondria at 1 uM after 24 hrs by confocal fluorescence microscopy. The class given is ADME, cell-based. Put shortly: as §1
The subject of data set [6] is HeLa. Put plainly: Cellular uptake in human HeLa cells assessed as localization to lysosomes at 1 uM after 24 hrs by confocal fluorescence microscopy. The class given is ADME, cell-based. Put shortly:
as §1

As usually defined, the logP is the decadic logarithm of the partition coefficient of the neutral form, usually between octanol and water. Consider `CC1(C)Cc2cc3[nH]c(cc4nc(cc5[nH]c(cc1n2)cc5C(=O)N(CCN)CCN)CC4(C)C)cc3C(=O)N(CCN)CCN`, for which the CC50 in data set [1] came to 800 nM. Also, the logP in data set [2] (read-out: logP) was -1.4. In data set [3], this molecule displayed a Drug uptake of 1.8 nmol/mg.

Turning to `CC1(C)Cc2cc3[nH]c(cc4nc(cc5[nH]c(cc1n2)cc5-c1cc(O)cc(O)c1)CC4(C)C)cc3-c1cc(O)cc(O)c1`, in data set [1], the CC50 worked out at 80 nM. Besides, the Drug uptake result was “Active” in data set [4], 13.5 nmol/mg in data set [3] and “Active” in data set [5]. In data set [2] (read-out: logP), the logP is at least 2.5.

As to `CC1(C)Cc2cc3[nH]c(cc4nc(cc5[nH]c(cc1n2)cc5C#CC[N+](C)(C)C)CC4(C)C)cc3C#CC[N+](C)(C)C.[Cl-].[Cl-]`, the CC50 in data set [1] was determined as 2000 nM. Besides, the logP in data set [2] (read-out: logP) was 0.9. Further, the Drug uptake in data set [3] is 8.2 nmol/mg.

For the molecule `CC1(C)Cc2cc3[nH]c(cc4nc(cc5[nH]c(cc1n2)cc5CN(CCO)CCO)CC4(C)C)cc3CN(CCO)CCO`, the values for the Drug uptake result in data set [6], in data set [4] and in data set [3] were “Active”, “Active” and 8.2 nmol/mg, respectively. Further, the CC50 in data set [1] amounted to 100 nM. In addition, in data set [2] (read-out: logP), the logP came to 2.3.

On to `CC1(C)Cc2cc3[nH]c(cc4nc(cc5[nH]c(cc1n2)cc5-c1cc(OCCO)cc(OCCO)c1)CC4(C)C)cc3-c1cc(OCCO)cc(OCCO)c1`, for which, in data set [1], the CC50 was found to be 15 nM. For the same molecule, the logP in data set [2] (read-out: logP) is at least 2.2. In data set [3], this molecule registered a Drug uptake of 10.4 nmol/mg.

Turning to `COCCN(CCOC)C(=O)c1cc2cc3nc(cc4[nH]c(cc5nc(cc1[nH]2)CC5(C)C)cc4C(=O)N(CCOC)CCOC)CC3(C)C`, the CC50 in data set [1] amounted to 60 nM. Moreover, in data set [2] (read-out: logP), the logP is at least 1.9. Besides, the Drug uptake in data set [3] came out at 15 nmol/mg.

As to `COCCOCCOCCOCCNCc1cc(CNCCOCCOCCOCCOC)cc(-c2c3nc(cc4[nH]c(cc4-c4ccc(C)cc4)c(OC)c4nc(cc5[nH]c2cc5-c2ccc(C)cc2)C(C)(C)C4)C(C)(C)C3)c1`, the CC50 in data set [1] came out at 500 nM. For the same molecule, the logP in data set [2] (read-out: logP) was at least 2.2. For the same molecule, the Drug uptake in data set [3] stood at 3.9 nmol/mg.

In the case of `CC1(C)Cc2cc3[nH]c(cc4nc(cc5[nH]c(cc1n2)cc5C(=O)O)CC4(C)C)cc3C(=O)O`, in data set [1], the CC50 stood at 4000 nM. For the same molecule, in data set [2] (read-out: logP), the logP came out at 1.4. The same molecule displayed a Drug uptake in data set [3] of 0.72 nmol/mg.

Consider `COCCC(CCOC)c1cc2cc3nc(cc4[nH]c(cc5nc(cc1[nH]2)CC5(C)C)cc4C(CCOC)CCOC)CC3(C)C`, for which the lipophilicity (logP) in data set [2] (read-out: logP) is at least 2.5. In data set [3], this molecule returned a Drug uptake of 11.7 nmol/mg.

With `CC1(C)Cc2cc3[nH]c(cc4nc(cc5[nH]c(cc1n2)cc5C(=O)/C=C/c1cc(O)cc(O)c1)CC4(C)C)cc3C(=O)/C=C/c1cc(O)cc(O)c1`, in data set [1], the CC50 was determined as 200 nM. Further, the logP in data set [2] (read-out: logP) was at least 1.8. Besides, the Drug uptake in data set [3] amounted to 1.8 nmol/mg.

As to `CC1(C)Cc2cc3[nH]c(cc4nc(cc5[nH]c(cc1n2)cc5C(=O)NCCN)CC4(C)C)cc3C(=O)NCCN`, the Drug uptake entry is “Active” in data set [6] and 7.7 nmol/mg in data set [3]. Besides, the CC50 in data set [1] was found to be 3000 nM. The logP in data set [2] (read-out: logP) is -0.5.

For the molecule `CC1(C)Cc2cc3[nH]c(cc4nc(cc5[nH]c(cc1n2)cc5C(=O)N1CC[N+](C)(C)CC1)CC4(C)C)cc3C(=O)N1CC[N+](C)(C)CC1.[Cl-].[Cl-]`, the CC50 in data set [1] stood at 800 nM. For the same molecule, the log partition coefficient (logP) in data set [2] was -1. The same molecule showed a Drug uptake in data set [3] of 1.8 nmol/mg.
